The text below walks through data of PubChem BioAssay AID488782 (The Scripps Research Institute Molecular Screening Center, 2010).

A word on the IC50: it is the concentration needed to halve the response being measured.

Activity calls are given as the source filed them.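 Rule for the calls: active = concentration giving half-maximal inhibition of the luciferase signal, from the fitted curve, at 5 µM or lower; inactive = half-inhibition concentration above 5 µM.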

Sequence of Nuclear receptor subfamily 5 group A member 2 (Homo sapiens) (O00482 whole entry, looked up): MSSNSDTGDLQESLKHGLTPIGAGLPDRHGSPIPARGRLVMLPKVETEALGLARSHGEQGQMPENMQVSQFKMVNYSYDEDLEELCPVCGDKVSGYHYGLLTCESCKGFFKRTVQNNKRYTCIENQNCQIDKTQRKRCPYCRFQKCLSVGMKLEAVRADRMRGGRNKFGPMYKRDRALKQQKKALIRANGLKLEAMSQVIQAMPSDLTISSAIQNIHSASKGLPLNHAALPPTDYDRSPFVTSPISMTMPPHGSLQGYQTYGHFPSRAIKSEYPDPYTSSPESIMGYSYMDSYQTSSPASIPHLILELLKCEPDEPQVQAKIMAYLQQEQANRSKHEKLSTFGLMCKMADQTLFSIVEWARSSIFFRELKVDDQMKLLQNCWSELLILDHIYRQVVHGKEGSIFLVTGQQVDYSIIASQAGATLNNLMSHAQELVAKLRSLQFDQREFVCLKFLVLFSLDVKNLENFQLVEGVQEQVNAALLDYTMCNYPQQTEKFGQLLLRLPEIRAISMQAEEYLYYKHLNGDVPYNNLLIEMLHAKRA

One assay addresses Nuclear receptor subfamily 5 group A member 2 (Homo sapiens) (UniProt O00482). Put plainly: LRH1 inhibitors, concentration-response, dose response, cell-based, HEK293T, Cyp19 aromatase-luciferase, luminescence, powder samples (AID 488782). To be noted: HEK293T LRH1 Cyp19-luciferase reporter, 20 h. In outline: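 assay system = HEK293T cells carrying LRH1 plus Cyp19-luciferase reporter | compound = Nine-point dilution series, highest nominal concentration 10 µM | schedule = bulk transfection 24 h before replating, compound exposure 20 h | signal = luciferase luminescence | measure = IC50 from sigmoidal fit of DMSO-normalized inhibition | benchmarks = DMSO-treated wells as normalization reference | replicates = triplicate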
Regarding `O=c1cc(N2CCN(c3ccccc3)CC2)[nH]c(=O)n1C1CCCCC1`, the IC50 was 2.6 µM.

On to `O=c1cc(N2CCN(c3cccc(C(F)(F)F)c3)CC2)[nH]c(=O)n1C1CCCCC1`, for which the IC50 is 0.32 µM.

As to `O=c1cc(N2CCN(c3nc(-c4ccccc4)ns3)CC2)[nH]c(=O)n1C1CCCCC1`, the IC50 is 4.8 µM.

`CC(C)Cn1c(=O)cc(N2CCN(c3cccc(C(F)(F)F)c3)CC2)[nH]c1=O`: the IC50 is 0.11 µM.

On to `O=c1cc(N2CCN(c3cccc(Cl)c3Cl)CC2)[nH]c(=O)n1C1CCCCC1`, for which the IC50 was 0.43 µM.

For the molecule `O=c1cc(N2CCN(c3cccc(Cl)n3)CC2)[nH]c(=O)n1C1CCCCC1`, the IC50 is 0.538 µM.

With `CCn1c(=O)cc(N2CCN(c3cccc(C(F)(F)F)c3)CC2)[nH]c1=O`, the IC50 was 1 µM.

Regarding `O=c1cc(N2CCN(C3CCCCC3)CC2)[nH]c(=O)n1C1CCCCC1`, the IC50 is 0.921 µM.

Consider `Cn1c(=O)cc(N2CCN(c3cccc(Cl)c3)CC2)[nH]c1=O`, for which the IC50 was 1.1 µM.

For the molecule `CCn1c(=O)cc(N2CCN(c3cccc(Cl)c3)CC2)[nH]c1=O`, the IC50 was 4.2 µM.

As for `O=c1cc(N2CCN(c3ccnc4cc(Cl)ccc34)CC2)[nH]c(=O)n1C1CCCCC1`, the IC50 was 4 µM.

With `O=c1cc(N2CCN(c3cccc(Cl)c3)CC2)[nH]c(=O)n1C1CCCCC1`, the IC50 is 3.7 µM.

`C=CCn1c(=O)cc(N2CCN(c3cccc(C(F)(F)F)c3)CC2)[nH]c1=O`: the IC50 was 0.57 µM.

Still in this assay, the particulars now being: HEK293T LRH1 Cyp19-luciferase reporter, 20 h, at 10 µM (top of the series).
As for `O=c1cc(N2CCN(Cc3ccc(Cl)cc3)CC2)[nH]c(=O)n1C1CCCCC1`, the “fold change, lower = inhibition” value was “inactive”.
